Reference: ChEMBL document CHEMBL1165881, “Synthesis and cytotoxicity evaluation of (tetrahydro-beta-carboline)-1,3,5-triazine hybrids as anticancer agents” (Eur J Med Chem, 2010)

Legend:
MCF7 = assay: Cytotoxicity against human MCF7 cells after 72 hrs by MTT assay; assay type: functional, cell-based
Outline: (§1)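 Seeded at 5000–10000 cells/well, incubated at 37 °C in CO2 with compounds at a range of concentrations, controls included, in triplicate wells. After 72 h, MTT solution (5 mg/mL) added; absorbance read at 540 nm. % cytotoxicity = 100 × [1 − (X/R1)] versus control absorbance; IC50 by nonlinear regression. Values are means of at least two independent experiments, three determinations each.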

DU-145 = assay: Cytotoxicity against human DU145 cells after 72 hrs by MTT assay; assay type: functional, cell-based; outline: as §1
KB = assay: Cytotoxicity against human KB cells after 72 hrs by MTT assay; assay type: functional, cell-based; outline: as §1
PA-1 = assay: Cytotoxicity against human PA1 cells after 72 hrs by MTT assay; assay type: functional, cell-based; outline: as §1
[1] = Cytotoxicity against mouse NIH/3T3 cells after 72 hrs by MTT assay; assay type: cell-based, NIH3T3; outline: as §1
SW-620 = assay: Cytotoxicity against human SW620 cells after 72 hrs by MTT assay; assay type: functional, cell-based; outline: as §1
K562 = assay: Cytotoxicity against human K562 cells after 72 hrs by MTT assay; assay type: functional, cell-based; outline: as §1
MIA PaCa-2 = assay: Cytotoxicity against human MIAPaCa2 cells after 72 hrs by MTT assay; assay type: functional, cell-based; outline: as §1
A549 = assay: Cytotoxicity against human […] cells after 72 hrs by MTT assay; assay type: functional, cell-based; outline: as §1
[2] = Homo sapiens, MCF7, 72 h, read-out: IC50
[3] = Homo sapiens, DU-145, 72 h, read-out: IC50
[4] = Homo sapiens, PA-1, 72 h, read-out: IC50
[5] = Mus musculus, NIH3T3, 72 h, read-out: IC50
[6] = Homo sapiens, SW-620, 72 h, read-out: IC50
[7] = Homo sapiens, K562, 72 h, read-out: IC50
[8] = Homo sapiens, MIA PaCa-2, 72 h, read-out: IC50
[9] = Homo sapiens, A549, 72 h, read-out: IC50

Compound | IC50 (MCF7; [2]) | IC50 (DU-145; [3]) | IC50 (KB; Homo sapiens, KB, 72 h) | IC50 (PA-1; [4]) | IC50 [1, 5] | IC50 (SW-620; [6]) | IC50 (K562; [7]) | IC50 (MIA PaCa-2; [8]) | IC50 (A549; [9]) | also measured
COC(=O)[C@@H]1Cc2c([nH]c3ccccc23)[C@H](c2cc(OC)c(OC)c(OC)c2)N1c1nc(N2CCN(C)CC2)nc(N2CCN(C)CC2)n1 (racemic) | 5.96 µM | 5.22 µM | 17.9 µM | 5.32 µM | 6.71 µM |  |  |  |  | 
COC(=O)[C@@H]1Cc2c([nH]c3ccccc23)[C@H](c2ccc(C(C)C)cc2)N1c1nc(N2CCN(C)CC2)nc(N2CCN(C)CC2)n1 | 5.93 µM | 2.87 µM | 6.88 µM | 0.27 µM | 1.17 µM | 1.93 µM | 6.43 µM | 1.81 µM | 1.76 µM | 
CCCN1CCN(c2nc(N3CCN(CCC)CC3)nc(N3[C@H](c4ccc(OC)cc4)c4[nH]c5ccccc5c4C[C@H]3C(=O)OC)n2)CC1 | 2.07 µM | 7.11 µM | 3.54 µM |  | 2.24 µM |  |  |  | 1.67 µM | IC50 (SW-620; sw-620): Not Active; IC50 (PA-1; pa-1): Not Active
COC(=O)[C@H]1Cc2c([nH]c3ccccc23)[C@H](c2ccc(OC)cc2)N1c1nc(N2CCN(C)CC2)nc(N2CCN(C)CC2)n1 | 11 µM | 2.58 µM | 0.99 µM | 2.05 µM | 3.16 µM | 2.15 µM | 6 µM | 6.23 µM |  | 
COC(=O)[C@@H]1Cc2c([nH]c3ccccc23)[C@H](c2ccc(OC)cc2)N1c1nc(N2CCN(C)CC2)nc(N2CCN(C)CC2)n1 |  |  |  |  |  |  |  |  |  | IC50 (MCF7; mcf7, read-out: IC50): 9 µM; IC50 (SW-620; sw-620, read-out: IC50): 1.19 µM; IC50 (DU-145; du-145, read-out: IC50): 10.3 µM; IC50 (KB; kb): 7.54 µM; IC50 (PA-1; pa-1, read-out: IC50): 2.77 µM; IC50 (K562; k562, read-out: IC50): 4.83 µM; IC50 (MIA PaCa-2; mia paca-2, read-out: IC50): 3.62 µM; IC50 (A549; a549, read-out: IC50): 3.13 µM; IC50 ([1]; nih3t3, read-out: IC50): 1.62 µM
COC(=O)[C@H]1Cc2c([nH]c3ccccc23)[C@H](c2cc(OC)c(OC)c(OC)c2)N1c1nc(N2CCN(C)CC2)nc(N2CCN(C)CC2)n1 (relative stereo) |  | 2.01 µM | 2.43 µM | 2.75 µM | 2.17 µM | 3.15 µM | 3 µM | 7.54 µM | 5.67 µM | IC50 (MCF7; mcf7): Not Active
CCCNc1nc(NCCC)nc(N2[C@@H](c3ccc(OC)cc3)c3[nH]c4ccccc4c3C[C@@H]2C(=O)OC)n1 (racemic) |  |  | 0.122 µM |  |  |  |  |  |  | IC50 (MCF7; mcf7): Not Active; IC50 (SW-620; sw-620): Not Active; IC50 (DU-145; du-145): Not Active; IC50 (PA-1; pa-1): Not Active; IC50 (K562; k562): Not Active; IC50 (MIA PaCa-2; mia paca-2): Not Active; IC50 (A549; a549): Not Active; IC50 ([1]; nih3t3): Not Active
COC(=O)[C@H]1Cc2c([nH]c3ccccc23)[C@@H](c2ccc(OC)cc2)N1c1nc(N2CCN(C)CC2)nc(N2CCN(C)CC2)n1 | 12.3 µM | 2.45 µM | 1.82 µM | 3.34 µM | 5.28 µM | 3.27 µM | 4.48 µM | 5.26 µM | 11.5 µM | 
CCN1CCN(c2nc(N3CCN(CC)CC3)nc(N3[C@H](c4ccc(OC)cc4)c4[nH]c5ccccc5c4C[C@H]3C(=O)OC)n2)CC1 | 1.34 µM | 1.67 µM | 1.22 µM |  | 1.86 µM |  |  |  | 1.61 µM | IC50 (SW-620; sw-620): Not Active; IC50 (PA-1; pa-1): Not Active
COC(=O)[C@H]1Cc2c([nH]c3ccccc23)[C@H](c2ccccc2)N1c1nc(N2CCN(C)CC2)nc(N2CCN(C)CC2)n1 | 6.21 µM | 2.81 µM | 1.98 µM | 1.93 µM | 6 µM | 2.84 µM | 5.34 µM | 6.11 µM |  | 
COC(=O)[C@H]1Cc2c([nH]c3ccccc23)[C@H](c2ccc(Cl)cc2)N1c1nc(N2CCN(C)CC2)nc(N2CCN(C)CC2)n1 (racemic) |  |  | 1.98 µM | 6.39 µM | 2.22 µM | 2.73 µM | 5.01 µM | 7.12 µM |  | IC50 (MCF7; mcf7): Not Active; IC50 (DU-145; du-145): Not Active
